Tests used:
Aspergillus parasiticus = experiment: Fungicidal activity against Aspergillus parasiticus CECT 2681 at 0.2 mg/disk after 72 hrs by paper disk-agar diffusion method; type: functional
How it was run: (§1)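 Fungi were grown on potato dextrose agar (PDA) for 7 days at 28 °C. Conidia were suspended to ~10⁶/mL in 0.05% Tween 80 in sterile water, and 1 mL was mixed into 15 mL PDA. Four 0.5 cm paper disks (0.2 mg/disk) were placed on the set agar. Controls were vehicle-only disks and benomyl at species-dependent doses. The inhibition zone was read in mm at 72 h as the mean ± SE of three independent experiments.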

[1] = tested on: Pectobacterium carotovorum; experiment: Bactericidal activity against Erwinia carotovora CECT 225 at 0.2 mg/disk after 24 hrs by paper disk-agar diffusion method; type: functional
How it was run: (§2)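 Each bacterial strain was taken from a 24-h culture on solid medium, reactivated in Nutrient Broth, and grown a further 24 h at 28 or 37 °C depending on the strain. 1 mL of suspension was mixed with 15 mL Plate Count Agar. Four 0.5 cm paper disks (0.2 mg/disk) were placed on the set agar. Controls were vehicle-only disks and tetracycline. Plates were incubated 24 h, dark, 28 or 37 °C. The inhibition zone was read in mm as the mean ± SE of three independent experiments.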

Enterococcus faecalis = experiment: Bactericidal activity against Enterococcus faecalis CECT 481 at 0.2 mg/disk after 24 hrs by paper disk-agar diffusion method; type: functional; how it was run: as §2
Escherichia coli [2] = experiment: Bactericidal activity against Escherichia coli CECT 100 at 0.2 mg/disk after 24 hrs by paper disk-agar diffusion method; type: functional; how it was run: as §2
Geotrichum candidum = experiment: Fungicidal activity against Geotrichum candidum CCM 245 at 0.2 mg/disk after 72 hrs by paper disk-agar diffusion method; type: functional; how it was run: as §1
Bacillus cereus = experiment: Bactericidal activity against Bacillus cereus CECT 148 at 0.2 mg/disk after 24 hrs by paper disk-agar diffusion method; type: functional; how it was run: as §2
Trichoderma viride = experiment: Fungicidal activity against Trichoderma viride CECT 2423 at 0.2 mg/disk after 72 hrs by paper disk-agar diffusion method; type: functional; how it was run: as §1
Staphylococcus aureus = experiment: Bactericidal activity against Staphylococcus aureus CECT 86 at 0.2 mg/disk after 24 hrs by paper disk-agar diffusion method; type: functional; how it was run: as §2
Salmonella typhi = experiment: Bactericidal activity against Salmonella typhi CECT 409 at 0.2 mg/disk after 24 hrs by paper disk-agar diffusion method; type: functional, Salmonella enterica subsp. enterica serovar Typhi
How it was run: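 Paper disk-agar diffusion, run in triplicate. 24-h culture reactivated in nutrient broth and grown a further 24 h at 28 or 37 °C by species. 1 mL suspension mixed into 15 mL plate count agar. Four 0.5 cm disks placed per plate, incubated 24 h in the dark. Inhibition zone (mm) reported as mean ± SE of three independent experiments; vehicle disks as negative control.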

Escherichia coli [3] = experiment: Bactericidal activity against Escherichia coli CECT 405 at 0.2 mg/disk after 24 hrs by paper disk-agar diffusion method; type: functional; how it was run: as §2
Fusarium culmorum = experiment: Fungicidal activity against Fusarium culmorum CCM 172 at 0.2 mg/disk after 72 hrs by paper disk-agar diffusion method; type: functional; how it was run: as §1
[4] = tested on: Phytophthora citrophthora; experiment: Fungicidal activity against Phytophthora citrophthora CECT 2353 at 0.2 mg/disk after 72 hrs by paper disk-agar diffusion method; type: functional; how it was run: as §1

| SMILES | inhibition zone (IZ) (Aspergillus parasiticus) | inhibition zone (IZ) [1] | inhibition zone (IZ) (Enterococcus faecalis) | inhibition zone (IZ) (Escherichia coli [2]) | inhibition zone (IZ) (Geotrichum candidum) | inhibition zone (IZ) (Bacillus cereus) | inhibition zone (IZ) (Trichoderma viride) | inhibition zone (IZ) (Staphylococcus aureus) | inhibition zone (IZ) (Salmonella typhi) | inhibition zone (IZ) (Escherichia coli [3]) | inhibition zone (IZ) (Fusarium culmorum) | inhibition zone (IZ) [4] |
| --- | --- | --- | --- | --- | --- | --- | --- | --- | --- | --- | --- | --- |
| COc1cc2c(cc1OC)C(CCCCCOC(=O)c1ccccc1)N(C)CC2 (stereo not given) | 0 mm | 12.17 mm | 9.83 mm | 11 mm | 6.75 mm | 10.83 mm | 7.25 mm | 10.67 mm | 9.67 mm | 9.83 mm | 7 mm | 0 mm |
| COc1cc2c(cc1OC)C(CCCCCOC(=O)c1ccc(Cl)cc1)N(C)CC2 (stereo not given) | 0 mm | 12.67 mm | 11.67 mm | 13.67 mm | 12.33 mm | 13 mm | 9 mm | 12.67 mm |  | 11.5 mm | 6.67 mm | 10.33 mm |
| COc1ccc(C(=O)OCCCCCC2c3cc(OC)c(OC)cc3CCN2C)cc1 (stereo not given) | 0 mm | 10.33 mm | 11.33 mm | 10.83 mm | 7.33 mm | 10.33 mm | 5.5 mm | 11.33 mm |  | 11.33 mm | 5.5 mm | 0 mm |
| COc1cc2c(cc1OC)C(CCCCCOC(=O)CCc1ccccc1)N(C)CC2 (stereo not given) | 0 mm | 10.67 mm | 8.67 mm | 11.33 mm | 7.83 mm | 10.33 mm | 8 mm | 9.67 mm |  | 8.67 mm | 6.33 mm | 6.67 mm |
| COc1cc2c(cc1OC)C(CCCCCOC(=O)CCc1ccc(Cl)cc1)N(C)CC2 (stereo not given) | 0 mm | 11 mm | 8.33 mm | 8.67 mm | 8.5 mm | 11 mm | 9 mm | 8.67 mm | 8.17 mm | 9.17 mm | 9.5 mm | 8.5 mm |
| COc1ccc(CCC(=O)OCCCCCC2c3cc(OC)c(OC)cc3CCN2C)cc1 (stereo not given) | 0 mm | 11.33 mm | 7 mm | 7 mm | 5.75 mm | 8.5 mm | 6 mm | 7.83 mm | 8 mm | 7.33 mm | 6.5 mm | 0 mm |
| COc1cc2c(cc1OC)C(CCCCCOC(=O)NCCc1ccccc1)N(C)CC2 (stereo not given) | 0 mm | 11 mm | 13.67 mm | 10.67 mm | 7.67 mm | 10.17 mm | 0 mm | 14 mm | 13.5 mm | 14 mm | 0 mm | 0 mm |
| COc1ccc(CCNC(=O)OCCCCCC2c3cc(OC)c(OC)cc3CCN2C)cc1 (stereo not given) | 0 mm | 17 mm | 11 mm | 10.67 mm | 7 mm | 12 mm | 0 mm | 9 mm |  | 13.33 mm | 0 mm | 0 mm |
| CCCCC1=[N+](C)CCc2cc(OC)c(OC)cc21 |  | 7 mm | 7 mm | 0 mm |  | 7 mm |  | 7 mm | 6.75 mm | 7 mm |  |  |
| COC(=O)CCCCC1=[N+](C)CCc2cc(OC)c(OC)cc21 |  | 5.5 mm | 0 mm | 0 mm |  | 6.33 mm |  | 0 mm | 0 mm | 0 mm |  |  |
| COC(=O)CCCCC1c2cc(OC)c(OC)cc2CCN1C (stereo not given) |  | 0 mm | 0 mm | 5.83 mm |  | 6.33 mm |  | 5.5 mm | 0 mm | 0 mm |  |  |
| CN(C)[C@@H]1C(O)=C(C(N)=O)C(=O)[C@@]2(O)C(O)=C3C(=O)c4c(O)cccc4[C@@](C)(O)[C@H]3C[C@@H]12 [TETRACYCLINE] |  | 34.67 mm | 31.17 mm | 25.67 mm |  | 23.33 mm |  | 27 mm | 24.33 mm | 25.67 mm |  |  |
